A selection: hits, their analogues and other compounds. The true share with any hit is near 2.2%.
Mcl1-Noxa inh: disrupts binding of human Mcl-1 to Noxa peptide; Q07820; 220,000 compounds, 1.5% hits; inhibition, % at 21.7 µM; TR-FRET Mcl-1/Noxa peptide binding, 2 h;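 active = compounds that cut the protein-peptide binding signal by more than 50% relative to plate controls in a single-dose test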;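 note: His-tagged Mcl-1 with rhodamine Noxa BH3 peptide and terbium anti-His antibody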
Target sequence (Q07820 whole entry, looked up): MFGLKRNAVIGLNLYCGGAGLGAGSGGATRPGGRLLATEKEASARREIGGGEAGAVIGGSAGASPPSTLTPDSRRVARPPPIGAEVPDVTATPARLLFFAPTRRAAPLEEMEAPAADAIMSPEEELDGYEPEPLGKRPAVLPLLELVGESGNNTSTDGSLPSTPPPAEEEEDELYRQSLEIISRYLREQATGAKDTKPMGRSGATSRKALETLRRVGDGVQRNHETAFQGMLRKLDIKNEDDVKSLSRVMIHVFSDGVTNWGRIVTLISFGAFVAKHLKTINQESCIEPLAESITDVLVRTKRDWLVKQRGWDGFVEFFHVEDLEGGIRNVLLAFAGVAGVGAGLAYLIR
Mcl1 Bid PPI: Mcl-1/Bid interaction inhibition. Q07820. TR-FRET Mcl-1/Bid-Dy647 peptide binding, 1536-well. inhibition, % at 21.7 µM. 220,000 compounds, 0.97% hits;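 active = compounds that cut the binding signal by more than half at the single screening dose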;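 note: His-tagged Mcl-1 with europium anti-His antibody binding Bid BH3 peptide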
MCL1 BIM primary: MCL1-BIM-BH3 interaction inhibition (human) | Q07820 | 320,000 compounds, 0.68% hits | GST-MCL1 / FITC-Bim-BH3 fluorescence polarization | inhibition, % at 10.9 µM | AID 2057;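 active = inhibition above the mean inhibition of all tested compounds plus 3 SD, set per campaign, cut at about 40% in these data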;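 note: higher means more loss of mP so more displacement of Bim peptide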
Bim-Mcl-1: human Bim-Mcl-1 interaction inhibition; Q07820; Bead-based flow cytometry, Bim peptide-Mcl-1 binding; inhibition, % at 10 µM; 190,000 compounds, 0.1% hits; in the data active = inhibition above about 40%
RBBP9 inhibitor: human RBBP9 hydrolase inhibition | O75884 | recombinant RBBP9, FP-Rh probe fluorescence polarization | inhibition, % at 7.94 µM | 220,000 compounds, 0.2% hits | AID 1515;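 active = inhibition above the campaign mean of all tested compounds plus 3 SD, cut at about 14% in these data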
Target sequence (O75884 whole entry, looked up): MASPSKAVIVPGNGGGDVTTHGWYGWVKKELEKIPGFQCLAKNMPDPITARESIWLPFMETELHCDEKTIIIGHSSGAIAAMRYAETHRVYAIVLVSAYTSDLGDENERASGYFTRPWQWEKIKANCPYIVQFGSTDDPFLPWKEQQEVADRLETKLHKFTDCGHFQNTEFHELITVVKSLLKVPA
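Material: RBBP9 protein. Amount: RBBP9 at 2.5 µM in dispensed solution, before mixing. Schedule: 30 min then 45 min, 25 °C. Medium: Tris buffer pH 8.0, NaCl, Pluronic. Measured by: fluorescence polarization. Measure: percent inhibition from mP, scaled between DMSO and no-protein wells. Replication: one well per compound.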
EBV gp42 block: blocks Epstein-Barr virus glycoprotein 42 binding. inhibition, % (tested at 21.74 µM). Q1HVG2. 220,000 compounds, 0.42% hits. Fluorescence polarization binding assay, mP read-out. AID 1085; in the data active = inhibition above about 50%
Hits are given with their value; n = inactive; x = no result shown; + = active, no number.

SMILES	Mcl1-Noxa inh	Mcl1 Bid PPI	MCL1 BIM primary	Bim-Mcl-1	RBBP9 inhibitor	EBV gp42 block
Cc1cc(C)c2oc(C(=O)Nc3ccc(S(=O)(=O)Nc4nccs4)cc3)cc(=O)c2c1	83.2	n	n	x	n	n
CCCN1CCN(S(=O)(=O)c2ccc(-c3cc(C)no3)s2)CC1	x	x	n	x	x	x
COc1ccccc1-c1nc(SCC(=O)N2CCC(C(N)=O)CC2)n[nH]1	x	x	n	x	x	x
O=C(/C=C/c1ccc(Br)o1)Nc1nnc(C2CC2)s1	61.8	n	n	x	n	n
CCCCCC1CC(CC(=O)O)C(=O)O1 (configuration not stated)	n	n	n	n	n	n
C=CCOC(=O)c1cc(-c2ccc(/C=C3\C(=O)NC(=O)C(C#N)=C3C)o2)ccc1Cl	105	99	x	n	n	57
CS(=O)(=O)N1CCN(Cc2ccccc2C(F)(F)F)CC1	n	n	n	n	n	n
COc1ccc(C(=O)Nc2cccc(/C=C/c3nc4ccccc4c(=O)[nH]3)c2)cc1	57	n	n	x	n	n
COc1ccc(N=CC2=C(Nc3ccc(OC)cc3)c3c(C)nn(-c4ccccn4)c3CC2)cc1	x	x	+	x	n	x
Cc1ccccc1NC(=O)/C=C/c1ccc([N+](=O)[O-])s1	n	51.8	n	n	n	n
CCOc1ccc(C2C3=C(Nc4nc(N)[nH]c(=O)c42)c2ccccc2C3=O)cc1 (configuration not stated)	76	52	n	n	n	n
CCCOc1ccc2c(c1)C(=NN=C(N)N)c1cc(OCCC)ccc1-2	x	x	n	x	x	x
COc1ccc(O)c(/C=N/NC(=O)CCC(=O)Nc2ccc(F)cc2)c1	x	x	n	x	x	x
COc1ccc(-c2csc(Cc3nnc4n3CCCCC4)n2)cc1OC	62	55	n	n	n	n
COc1ccccc1CNC(=O)CCCC(=O)n1ncc2cc(C)ccc21	x	x	n	x	x	x
COc1ccc(C2N(C(=O)N(C)C)CCN2S(=O)(=O)c2ccc(OC)cc2)cc1 (configuration not stated)	x	x	n	x	x	x
Cc1c(C(=O)NCC(c2ccco2)N(C)C)oc2c(Cl)cccc12 (configuration not stated)	x	x	n	x	x	x
CCN(CC)CCN1C2=C(C(=O)CC(C)(C)C2)C(c2cccc(F)c2)C2=C1CC(C)(C)CC2=O	n	n	n	n	n	139.6
COCCN(CCOC)S(=O)(=O)c1ccc(C(=O)Nc2c(C)n(C)n(-c3ccccc3)c2=O)cc1	102	n	n	x	n	n
Cc1nc(Nc2cccc(O)c2)c2c3c(sc2n1)CCC3	n	n	n	x	n	n
CN(C)CCN(Cc1ccc(Cl)cc1)c1ccccn1	61	n	n	n	n	n
COc1ccc(S(=O)(=O)Nc2ccc(O)c3ccccc23)cc1	66	n	n	n	n	n
O=C(COC(=O)/C=C/c1ccc([N+](=O)[O-])cc1)Nc1ccc(F)cc1	x	x	n	x	x	x
CCOC(=O)c1cc2occc2n1CC(=O)NCCOC	n	n	n	n	n	n
COc1ccc(CCNc2nc(-c3cccnc3)cs2)cc1OC	n	90	n	n	n	138
SMILES	Mcl1-Noxa inh	Mcl1 Bid PPI	MCL1 BIM primary	Bim-Mcl-1	RBBP9 inhibitor	EBV gp42 block
COC(=O)c1cc(S(=O)(=O)NCc2ccccc2)c[nH]1	x	x	n	x	x	x
O=C1C(=O)N(Cc2ccncc2)C(c2ccccc2F)/C1=C(\O)c1ccc2c(c1)OCCO2 (configuration not stated)	x	x	n	x	x	x
CCN(c1ccccc1)S(=O)(=O)c1ccc(Cl)c(C(=O)NCC2CCCO2)c1 (configuration not stated)	n	n	n	n	n	n
Cc1cccc(N(CC(=O)Nc2c(C)n(C)n(-c3ccccc3)c2=O)S(C)(=O)=O)c1	n	99	n	n	n	n
Nc1ccccc1Nc1ccc([N+](=O)[O-])cc1[N+](=O)[O-]	n	n	n	n	n	n
O=C(NCc1ccc(F)cc1)C1CCCN1C(=O)NCc1ccccc1 (configuration not stated)	51.5	n	n	n	n	n
COc1ccc(S(=O)(=O)/N=C2/NC(=O)/C(=C\c3cc(OC)c(OC)cc3[N+](=O)[O-])S2)cc1	n	n	n	n	n	n
O=[N+]([O-])c1cc(-c2ccc(C(=S)N3CCOCC3)o2)ccc1Cl	n	n	43.2	n	n	n
CCC(Sc1ncccc1Nc1ccccn1)C(=O)O (configuration not stated)	x	x	n	x	x	x
Cc1cn(CC2COC(C)(C)O2)c(=O)[nH]c1=O (configuration not stated)	73.1	n	n	n	n	n
O=C(COC(=O)COc1ccc(Br)cc1)NCc1ccccc1	x	x	n	x	x	x
CCN(Cc1nc2ccccc2c(=O)[nH]1)C(=O)COc1ccccc1-c1ccccc1	x	x	n	x	x	x
CC(C(=O)Nc1cc([N+](=O)[O-])ccc1Cl)N1CCN(c2ccc(O)cc2)CC1 (configuration not stated)	78	n	n	n	n	n
O=C(C1CCCN(Cc2ccccc2Br)C1)N1CCCCC1 (configuration not stated)	n	59	n	n	n	n
COc1ccc(NC(=O)C2C3C=CC4(O3)C2C(=O)N(CCN2CCCCC2C)C4C(=O)NC2CCCCC2)cc1 (configuration not stated)	x	x	n	x	x	x
CCN(CC)S(=O)(=O)c1ccc(C)c(NC(=O)CN2CCN(C)CC2)c1	n	65.1	n	x	n	n
COc1ccc(C(C)=O)cc1COC(=O)c1c(C)noc1C	n	n	n	n	n	n
O=C(O)C(Cc1ccccc1)N1C(=O)/C(=C/C=C/c2ccco2)SC1=S (configuration not stated)	102	98	x	x	n	n
O=C(N/N=C/c1c(O)n(Cc2ccccc2)c(=O)c2ccccc12)c1cccnc1	n	n	n	n	n	n
COc1ccccc1NC(=O)c1cn(C)c(=O)c2cc(OC)c(OC)cc12	n	84	n	n	n	n
CS(=O)(=O)N1CCN(Cc2ccc(C(F)(F)F)cc2)CC1	n	52	n	n	n	n
CCOc1cc(/C=C(\CC(=O)O)c2nc3ccccc3s2)ccc1OC	n	n	n	n	n	n
O=C(O)COc1ccccc1C(Nc1cccnc1)c1cc(Cl)c2cccnc2c1O (configuration not stated)	97	78	x	n	n	n
N#CC1=C(N)OC2=C(CC/C2=C\c2ccc(F)cc2)C1c1ccc(F)cc1 (configuration not stated)	n	n	n	n	n	61
COc1cc(NS(=O)(=O)c2ccc(NC(=S)NC(=O)c3sc4ccccc4c3Cl)cc2)ncn1	55	n	n	n	n	n
CC(=O)c1sc(NC(=O)CCNC(=O)c2ccco2)nc1-c1ccccc1	x	x	n	x	x	x
O=c1c(=NNc2ccccc2Cl)c(=O)c2ccccc12	n	57	x	n	n	n

Screening results: PubChem BioAssay, several laboratories
